Source: PubChem
T cell HTS = modulators of CD8 T cell-vesicle binding, primary screen, mouse 2C CD8+ T cells, flow cytometry; response (vesicle binding), % at 7 µM; 2C CD8+ T cell-vesicle binding; stronger effect = lower value; AID 2052, 2009; hit rate 0.068% among 330,000;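 active = response, share of CD8 T cells binding vesicles, and their 90th percentile fluorescence all below set limits, cut at about 80% in these data, passing the limit was not always enough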;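 note: values below 100% mean blocked vesicle binding to the CD8+ T cells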
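Benchmarks: naked versus QL9-loaded vesicles / Assay system: purified 2C TCR transgenic mouse naive CD8+ T cells / Technique: high-throughput flow cytometry with anti-B7-1 and anti-CD8 staining / Timing: Cell–vesicle co-incubation 1.5 h at 37 °C, staining 20 min on ice / Read-out: percent CD8+ FL2 mean versus row control / Probe or stimulus: QL9-loaded Drosophila micro-vesicles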
NR2E3 ag-1 = NR2E3 agonists in two-hybrid cells, primary screen, cell-based, luminescence, CHO-S, Gal4-NCOR/VP16-NR2E3; Photoreceptor-specific nuclear receptor (Homo sapiens), Q9Y5X4; luciferase; inhibition of corepressor binding, % at 3.98 µM; hit rate 0.35% among 360,000;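 active = inhibition above the mean of all tested compounds plus 3 SD, cut at about 70% in these data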;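 note: 0% = DMSO with NR2E3 transfected cells and 100% = cells lacking NR2E3 construct; higher means lower luciferase signal from less NR2E3 corepressor binding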
Target sequence (Q9Y5X4 whole entry, looked up, the tested form may be a part): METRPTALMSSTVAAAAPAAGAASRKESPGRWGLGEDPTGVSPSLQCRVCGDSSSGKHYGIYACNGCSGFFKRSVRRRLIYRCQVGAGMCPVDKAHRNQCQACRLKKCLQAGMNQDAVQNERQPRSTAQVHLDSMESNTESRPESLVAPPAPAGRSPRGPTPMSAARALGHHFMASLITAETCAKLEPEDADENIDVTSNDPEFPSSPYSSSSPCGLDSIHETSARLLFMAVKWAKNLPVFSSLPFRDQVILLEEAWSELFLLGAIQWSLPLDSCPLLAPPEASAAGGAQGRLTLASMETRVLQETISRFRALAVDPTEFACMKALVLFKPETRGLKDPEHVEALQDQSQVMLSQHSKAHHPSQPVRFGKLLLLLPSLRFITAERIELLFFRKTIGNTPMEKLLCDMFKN
NR2E3 ag-2 = inhibitors of NR2E3-RetCOR corepressor binding, primary screen, NR2E3 agonist project, biochemical, TR-FRET, GST-NR2E3, biotin-RetCOR. Photoreceptor-specific nuclear receptor (Homo sapiens), Q9Y5X4. inhibition of corepressor binding, % at 4.78 µM. 1536-well. hit rate 0.12% among 320,000;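 active = percent inhibition above the cutoff of mean plus 3 SD of all tested compounds, set per screening campaign, cut at about 20% in these data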;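 note: 0% = DMSO wells and 100% = biotin wells as full block of FRET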
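System: GST-tagged NR2E3 plus biotinylated RetCOR corepressor; Buffer or medium: pH 7.5 Tris-based buffer; Probe or stimulus: RetCOR corepressor, biotinylated, 7 nM; Doses: compound at 4.8 µM, single dose; Schedule: 5 h incubation at 4 °C; Technique: time-resolved FRET; Evaluation: percent inhibition of TR-FRET ratio; Replication: one well per compound, singlicate testing.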
GAA850 FXN act = FXN promoter activators, primary screen, cell-based, luciferase luminescence, HEK293 lucGAA850; HEK293 lucGAA850 FXN promoter luciferase reporter, 24 h; percent of 10 µM SAHA response; activation, % at 6 µM; hit rate 0.56% among 360,000; AID 540364, 2011;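 active = activation above the average of all compounds screened plus 3 SD, cutoff fixed separately per campaign, cut at about 7.5% in these data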;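 note: 0% = DMSO wells and 100% = 10 µM SAHA wells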
Myeloid diff 2 = induction of myeloid progenitor differentiation, primary screen, cell-based, flow cytometry, MLPCN library; ER-HoxA9 myeloid progenitors, lysozyme-GFP differentiation; hit rate 1% among 360,000; calls only at 10 µM;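 active = normalized GFP-positive differentiation at or above the plate's own cutoff, the solvent-only control mean plus 3 SD; inconclusive = no clear call, values can overlap the other calls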;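 note: cells exposed to compound for four days before flow analysis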
Myeloid diff CP1 = inducers of myeloid progenitor differentiation, confirmation, cell-based, GFP/Mac1 flow cytometry, cherry pick 01; shares compounds with Myeloid diff 2; ER-HoxA9 myeloid progenitors, GFP/Mac1 double-positive flow; calls only; hit rate 2% among 2,300; AID 651706, 2012;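 active = share of green or green-and-red cells above 9 and 9% in run 1 or 4 and 3% in run 2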
GFP autofluor = flagged as fluorescent in myeloid differentiation counter-screen; ER-HoxA9 myeloid progenitors, no estrogen, GFP autofluorescence flow cytometry; vehicle wells 0%, positive control 100%; hit rate 7.4% among 2,300; fluorescence response, % (concentration not given with the values); shares compounds with Myeloid diff 2;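 active = over 5% cells positive for green fluorescent reporter, or over 2% positive for both it and APC stain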;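 note: range taken on the double positive population between DMSO and positive control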
Numbers without * were called inactive; i = inactive; ? = inconclusive; . = no result shown; + = active, no number. Hits are enriched below; roughly 2% of the tested compounds scored in any of these assays.

SMILES	T cell HTS	NR2E3 ag-1	NR2E3 ag-2	GAA850 FXN act	Myeloid diff 2	Myeloid diff CP1	GFP autofluor
Cc1ccc(C(C(=O)NC2CCCC2)N(C(=O)Cc2cccs2)c2cccc(C)c2C)o1 (configuration not stated)	301	13	2	5	i	i	0
CC(=O)c1c(NC(=O)c2ccccc2)[nH]c(-c2ccccc2)nc1=S	127	1	0	3	+	i	4.9*
COc1ccc(Cc2nnc(NC(=O)C3CCCO3)s2)cc1OC (configuration not stated)	246	-6	0	0	+	i	0
Cc1cc(Br)ccc1SCC(=O)OCC(=O)NC(C)c1ccccc1 (configuration not stated)	279	-10	0	2	i	.	.
CCNc1nc(SCC(N)=O)nc2sc3c(c12)CCN(C)C3	.	-25	.	-1	i	i	0
Nc1nc(CSc2ccc(Cl)cc2)nc(N2CCCCC2)n1	204	-11	1	2	i	.	.
COc1ccc(CN2C(=O)CSCC2(C)C(=O)NCc2ccccc2)cc1OC (configuration not stated)	.	.	.	.	i	.	.
O=C(CCCN1C(=O)/C(=C\c2ccccc2)SC1=S)Nc1cccc(C(=O)O)c1	378	-21	1	0	i	.	.
O=C(C[C@@H]1C/C=C\CCCC(=O)OC[C@@H](c2ccccc2)NC1=O)NCCO	273	-7	.	0	i	.	.
CC(=O)CC(=O)NC(=NC1CCCCC1)Nc1nc(C)cc(C)n1	219	-12	3	2	+	i	0
COC(=O)c1cc(-c2c(-c3cc(OC)c(OC)c(OC)c3)noc2C)cc([N+](=O)[O-])c1	854	7	4	-2	i	i	0
O=[N+]([O-])c1nn(-c2ccc3c(c2)OCCO3)n(O)c1=NCCCO	219	15	-2	0	i	.	.
Cc1ccccc1CN(c1ccc(C(=O)Nc2ccccc2C(=O)NCc2ccco2)cc1)S(C)(=O)=O	267	-7	-1	-5	i	i	0
Cc1cc(C)c(C)c(S(=O)(=O)N2CCC(C(=O)Nc3ccc(S(=O)(=O)N4CCOCC4)cc3)CC2)c1C	459	-16	2	-1	i	i	0
CC1=Nc2cc(C(=O)NCC3CCCO3)ccc2Sc2ccc(Br)cc21 (configuration not stated)	167	-14	2	-2	i	i	1
O=C(Nc1ccc(S(=O)(=O)Nc2nccs2)cc1)c1nn(-c2ccccc2)ccc1=O	240	-23	2	1	i	.	.
O=C(Cc1n[nH]c(=O)c2ccccc12)Nc1cc(C(F)(F)F)ccc1-n1cncn1	.	-8	.	1	i	.	.
OC(c1ccccc1)c1nc(-c2ccc3c(c2)OCO3)cs1 (configuration not stated)	.	-125	.	3	i	.	.
N#Cc1ccccc1OCC(=O)Nc1ccccc1C(=O)NC1CC1	430	-31	1	-1	i	.	.
COCCCNC(=O)CCn1c(=O)c2ccccc2n(CC(=O)Nc2c(C)cccc2C)c1=O	255	-14	-3	0	i	.	.
COc1ccc2cc(/C(C)=N/NC(=S)Nc3cc(S(=O)(=O)N4CCOCC4)ccc3N3CCOCC3)ccc2c1	589	.	0	.	.	.	.
COc1ccccc1N=NNc1ccc(S(=O)(=O)NC(C)=O)cc1	.	-7	.	.	i	.	.
CC(=O)N1c2ccc(S(=O)(=O)NCc3ccco3)cc2CC1C (configuration not stated)	413	7	5	0	+	i	2
O=c1cnnc(N/N=C/c2c[nH]c3ccccc23)[nH]1	118	8	-3	1	i	.	.
CCC(C(=O)OCC(=O)N1C(C)CCCC1C)c1ccccc1 (configuration not stated)	215	-15	2	0	i	i	0
SMILES	T cell HTS	NR2E3 ag-1	NR2E3 ag-2	GAA850 FXN act	Myeloid diff 2	Myeloid diff CP1	GFP autofluor
O=S(=O)(c1ccc(=S)[nH]c1)N1CCCC1	287	-9	.	2	+	i	62*
CCOC(=O)c1c(NC(=O)C(C)OC(=O)c2ccc(NC(=O)CC#N)cc2)sc2c1CCCC2 (configuration not stated)	140	-29	2	0	+	i	2
CCCc1cc(=O)[nH]c(SCC(=O)Nc2ccccc2C#N)n1	521	-11	3	-1	i	i	0
CCOC(=O)C1(C)CCCN1C(=O)c1sccc1C (configuration not stated)	.	-17	.	-1	i	.	.
CCn1c(=O)c(=O)n(CC)c2cc(S(=O)(=O)Nc3cccc(OC)c3)ccc21	669	17	1	-1	+	i	0
Cc1ccc2c(c1)CCCN2CC(=O)N(C)c1c(N)n(Cc2ccccc2)c(=O)[nH]c1=O	192	-66	0	0	i	i	2
COc1cc(NC(=O)c2cc3nc(C4CC4)cc(C(F)(F)F)n3n2)c(OC)cc1Cl	422	12	0	0	i	i	0
CCOC(=O)c1c(C)[nH]c(C(=O)OCC(=O)NCCc2ccc(OCC)c(OCC)c2)c1C	264	-26	2	-2	+	i	0
COc1ccc(OC)c(NC(=O)Nc2nnc([C@@H]3O[C@H](CO)[C@@H](O)[C@H]3O)s2)c1	.	-27	.	1	i	.	.
O=C(NN=C1c2ccccc2-c2ccccc21)c1ccccc1	125	-8	-1	5	i	.	.
O=C(CCSc1nnc2scc(-c3ccccc3)n12)NCc1ccc2c(c1)OCO2	163	-24	-2	2	i	i	0
CC(C)(C)n1ncc2c(=O)n(CC(=O)NCc3ccco3)cnc21	306	-95	0	1	i	.	.
O=C(CSc1nnc(-c2ccccc2Br)o1)N1CCN(C(=O)c2ccco2)CC1	383	6	1	-2	i	i	0
O=[N+]([O-])CC(c1ccccc1)c1c[nH]c2ccccc12 (configuration not stated)	152	-17	1	-1	+	i	0
COc1ccc(C(=O)c2sc3nc(C)cc(-c4cccs4)c3c2N)cc1	.	-18	.	2	i	.	.
CCN(Cc1nc2cc(Cl)ccc2c(=O)[nH]1)C(=O)CN1C(=O)NC2(CCCCC2C)C1=O (configuration not stated)	.	12	.	0	i	.	.
